Assay [1] relates to Mus musculus. The assay can be described thus: Effect on loperamide-induced constipation in CD-1 mouse assessed as increase in stool weight at 10 mg/kg, po via gavage administered 1 hr prior to loperamide administration measured for 3 hrs. As to conditions: time 4.0 hrs. The class given is functional, organism-based. In short, it runs like this:
(§1)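 CD1 mice (bred in house, 8–12 weeks). Test compound given by oral gavage at 10 mg/kg in saline with 5% DMSO and 10% Kolliphor-HS, or vehicle alone, 1 h before loperamide (0.3 mg/kg ip in PBS with 5% ethanol). Mice then held in metabolic cages with free food and water. Stool collected over 3 h for total weight and pellet count. Water content from wet vs dry stool weight.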

The test system of assay [2] is Mus musculus. The assay can be described thus: Effect on loperamide-induced constipation in CD-1 mouse assessed as increase in pellet number at 10 mg/kg, po via gavage administered 1 hr prior to loperamide administration measured for 3 hrs. The class given is functional, organism-based. The following applies: time 4.0 hrs. Summed up:
as §1

A short description of assay [3]: Effect on loperamide-induced constipation in CD-1 mouse assessed as stool hydration at 10 mg/kg, po via gavage administered 1 hr prior to loperamide administration measured for 3 hrs (reference value: 49 +/- 2 %). The class given is functional. As to conditions: time 4 hrs. Summed up:
as §1

Activity calls are given as the source filed them. No cut-off for these calls is given here.

Consider `O=c1cc(COc2ccccc2Cl)nc2scc(-c3ccccc3)n12`, for which the outcome in the assay on Mus musculus [1] and with Mus musculus [2] was Active. The Activity in assay [3] is 55%.
